Assay results reported in ChEMBL document CHEMBL2010643 (Bioorg Med Chem Lett, 2012).
Active and inactive are the calls of the source. No cut-off for these calls is given here.

What was measured:
[1] = target: Mitogen-activated protein kinase 14 (Homo sapiens) (UniProt Q16539); test: Inhibition of p38alpha MAPK assessed as residual activity at 1 uM relative to control
How it was run: (§1)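 Radioactivity-based enzymatic kinase assays run across a 124-kinase profiling panel (Dundee), reporting the remaining kinase activity relative to a control.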

[2] = target: Leucine-rich repeat serine/threonine-protein kinase 2 (Mus musculus) (UniProt Q5S006); test: Inhibition of wild type LRRK2 phosphorylation at Ser935 in mouse 3T3 cells after 90 mins by Western blot analysis; assay type: cell-based
How it was run: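 Mouse Swiss 3T3 cells treated with DMSO or increasing inhibitor concentrations for 90 min. Endogenous LRRK2 in lysates immunoblotted with purified phospho-specific antibodies to Ser910 and Ser935 and with a total LRRK2 antibody. Blots done in duplicate, representative of at least two independent experiments.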

[3] = target: Death-associated protein kinase 1 (Homo sapiens) (UniProt P53355); test: Inhibition of DAPK1 assessed as residual activity at 10 uM relative to control
Chain of Death-associated protein kinase 1 (Homo sapiens) (P53355 whole entry, looked up): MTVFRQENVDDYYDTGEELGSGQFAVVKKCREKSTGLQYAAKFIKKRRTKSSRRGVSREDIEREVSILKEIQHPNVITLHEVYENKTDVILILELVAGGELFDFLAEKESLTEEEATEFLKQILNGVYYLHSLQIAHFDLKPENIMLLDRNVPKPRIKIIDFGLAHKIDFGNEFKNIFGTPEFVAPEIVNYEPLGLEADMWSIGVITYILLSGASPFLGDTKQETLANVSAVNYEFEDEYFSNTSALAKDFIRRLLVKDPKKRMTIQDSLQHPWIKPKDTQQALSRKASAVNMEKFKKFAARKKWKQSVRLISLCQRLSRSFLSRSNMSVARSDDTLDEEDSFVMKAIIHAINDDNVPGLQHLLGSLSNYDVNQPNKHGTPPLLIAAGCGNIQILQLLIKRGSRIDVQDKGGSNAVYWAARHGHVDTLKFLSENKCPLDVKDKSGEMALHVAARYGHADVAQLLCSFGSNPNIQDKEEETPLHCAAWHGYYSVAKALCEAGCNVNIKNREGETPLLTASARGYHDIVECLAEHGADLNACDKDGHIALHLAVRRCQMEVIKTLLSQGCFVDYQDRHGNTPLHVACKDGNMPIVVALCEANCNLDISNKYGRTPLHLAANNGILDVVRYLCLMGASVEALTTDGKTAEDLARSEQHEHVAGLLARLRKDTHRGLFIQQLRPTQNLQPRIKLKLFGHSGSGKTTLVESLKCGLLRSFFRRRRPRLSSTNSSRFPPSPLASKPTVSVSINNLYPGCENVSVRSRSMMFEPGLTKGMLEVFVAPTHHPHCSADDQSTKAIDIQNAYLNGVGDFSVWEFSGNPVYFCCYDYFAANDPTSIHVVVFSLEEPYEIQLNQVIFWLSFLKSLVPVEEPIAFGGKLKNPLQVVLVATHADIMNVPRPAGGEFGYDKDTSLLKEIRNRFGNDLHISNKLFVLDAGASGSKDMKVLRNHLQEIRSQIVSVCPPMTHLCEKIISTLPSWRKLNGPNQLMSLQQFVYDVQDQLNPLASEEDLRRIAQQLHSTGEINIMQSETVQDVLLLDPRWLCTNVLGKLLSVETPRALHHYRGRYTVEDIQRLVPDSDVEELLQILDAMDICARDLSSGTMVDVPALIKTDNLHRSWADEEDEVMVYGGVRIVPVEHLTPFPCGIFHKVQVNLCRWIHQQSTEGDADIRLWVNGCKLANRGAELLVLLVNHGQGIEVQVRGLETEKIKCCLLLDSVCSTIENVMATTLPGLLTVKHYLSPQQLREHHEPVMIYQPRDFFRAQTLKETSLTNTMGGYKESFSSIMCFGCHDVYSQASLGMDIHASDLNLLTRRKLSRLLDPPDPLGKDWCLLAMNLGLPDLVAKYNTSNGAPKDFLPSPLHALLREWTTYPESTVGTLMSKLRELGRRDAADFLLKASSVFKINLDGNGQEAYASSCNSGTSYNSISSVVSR

[4] = target: Serine/threonine-protein kinase TBK1 (Homo sapiens) (UniProt Q9UHD2); test: Inhibition of TBK1 assessed as residual activity at 10 uM relative to control
Chain of Serine/threonine-protein kinase TBK1 (Homo sapiens) (Q9UHD2 whole entry): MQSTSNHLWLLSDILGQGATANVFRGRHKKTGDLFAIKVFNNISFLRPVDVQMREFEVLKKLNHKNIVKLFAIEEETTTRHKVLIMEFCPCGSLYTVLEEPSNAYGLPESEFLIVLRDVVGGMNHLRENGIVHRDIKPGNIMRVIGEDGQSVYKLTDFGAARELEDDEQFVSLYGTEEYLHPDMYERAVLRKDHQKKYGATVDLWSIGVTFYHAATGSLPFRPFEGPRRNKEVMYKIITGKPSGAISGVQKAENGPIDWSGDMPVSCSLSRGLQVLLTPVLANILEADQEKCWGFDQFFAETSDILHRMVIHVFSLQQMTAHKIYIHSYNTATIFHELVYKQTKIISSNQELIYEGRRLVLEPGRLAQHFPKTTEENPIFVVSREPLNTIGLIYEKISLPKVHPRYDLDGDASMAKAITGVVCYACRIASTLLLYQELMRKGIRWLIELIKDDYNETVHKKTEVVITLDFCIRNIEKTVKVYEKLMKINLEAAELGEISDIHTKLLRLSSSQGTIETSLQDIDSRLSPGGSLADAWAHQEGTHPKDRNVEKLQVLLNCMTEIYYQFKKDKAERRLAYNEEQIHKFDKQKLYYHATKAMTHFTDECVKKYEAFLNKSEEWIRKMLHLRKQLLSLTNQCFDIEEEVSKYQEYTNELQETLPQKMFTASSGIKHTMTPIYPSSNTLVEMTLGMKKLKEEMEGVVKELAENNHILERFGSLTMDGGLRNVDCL

[5] = target: Receptor tyrosine-protein kinase erbB-4 (Homo sapiens) (UniProt Q15303); test: Inhibition of HER4 assessed as residual activity at 1 uM relative to control
How it was run: (§2)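 Standard radioactivity-based enzymatic assays were run across a 124-kinase panel (Dundee profiling), with compound at 1 µM. Kinase activity was expressed relative to control.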

[6] = target: Death-associated protein kinase 1 (Homo sapiens) (UniProt P53355); test: Inhibition of DAPK1 assessed as residual activity at 1 uM relative to control; how it was run: as §2
[7] = target: Tyrosine-protein kinase CSK (Homo sapiens) (UniProt P41240); test: Inhibition of CSK assessed as residual activity at 10 uM relative to control
Chain of Tyrosine-protein kinase CSK (Homo sapiens) (P41240 2-450 limits assumed): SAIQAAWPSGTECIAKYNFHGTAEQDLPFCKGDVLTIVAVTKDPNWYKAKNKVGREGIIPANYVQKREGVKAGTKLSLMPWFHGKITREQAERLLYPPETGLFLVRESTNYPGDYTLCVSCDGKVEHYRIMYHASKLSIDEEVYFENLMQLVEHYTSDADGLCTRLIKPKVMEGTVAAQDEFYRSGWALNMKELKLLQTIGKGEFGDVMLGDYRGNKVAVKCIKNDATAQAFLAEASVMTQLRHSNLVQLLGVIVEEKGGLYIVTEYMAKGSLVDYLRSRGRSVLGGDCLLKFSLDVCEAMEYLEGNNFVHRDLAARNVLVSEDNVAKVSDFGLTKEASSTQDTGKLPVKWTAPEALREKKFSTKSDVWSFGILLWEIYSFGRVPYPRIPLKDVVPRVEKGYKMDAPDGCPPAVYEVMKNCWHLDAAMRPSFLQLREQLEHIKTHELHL

[8] = target: MAP kinase-activated protein kinase 5 (Homo sapiens) (UniProt Q8IW41); test: Inhibition of PRAK assessed as residual activity at 1 uM relative to control
[9] = target: Serine/threonine-protein kinase TBK1 (Homo sapiens) (UniProt Q9UHD2); test: Inhibition of TBK1 assessed as residual activity at 1 uM relative to control
[10] = target: Glycogen synthase kinase-3 beta (Homo sapiens) (UniProt P49841); test: Inhibition of GSK3b assessed as residual activity at 10 uM relative to control
[11] = target: Eukaryotic translation initiation factor 2-alpha kinase 3 (Homo sapiens) (UniProt Q9NZJ5); test: Inhibition of EIF2AK3 assessed as residual activity at 1 uM relative to control; how it was run: as §2
[12] = test system: Leucine-rich repeat serine/threonine-protein kinase 2 (Homo sapiens), Q5S007 [A2016T]; test: Inhibition of LRRK2 A2016T mutant phosphorylation at Ser910 expressed in HEK293 cells at 1 to 3 uM after 90 mins by immunoblot analysis; assay type: cell-based
[13] = target: Mitogen-activated protein kinase 15 (Homo sapiens) (UniProt Q8TD08); test: Inhibition of ERK8 assessed as residual activity at 1 uM relative to control; how it was run: as §2
Chain of Mitogen-activated protein kinase 15 (Homo sapiens) (Q8TD08 whole entry): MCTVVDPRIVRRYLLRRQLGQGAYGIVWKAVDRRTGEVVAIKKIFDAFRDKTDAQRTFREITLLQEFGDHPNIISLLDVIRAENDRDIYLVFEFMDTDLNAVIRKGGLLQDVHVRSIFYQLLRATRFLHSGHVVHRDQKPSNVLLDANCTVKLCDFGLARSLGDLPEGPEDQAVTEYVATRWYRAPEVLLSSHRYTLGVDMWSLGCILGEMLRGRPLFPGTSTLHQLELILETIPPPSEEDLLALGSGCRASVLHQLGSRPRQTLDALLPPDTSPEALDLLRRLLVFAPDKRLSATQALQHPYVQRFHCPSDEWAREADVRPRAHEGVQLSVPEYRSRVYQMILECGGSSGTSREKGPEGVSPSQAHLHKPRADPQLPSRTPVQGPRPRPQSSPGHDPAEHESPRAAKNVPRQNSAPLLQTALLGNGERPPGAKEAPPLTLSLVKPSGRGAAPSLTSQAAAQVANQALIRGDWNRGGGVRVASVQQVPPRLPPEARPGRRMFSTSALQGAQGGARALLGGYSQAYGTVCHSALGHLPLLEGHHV

[14] = target: Mitogen-activated protein kinase 15 (Homo sapiens) (UniProt Q8TD08); test: Inhibition of ERK8 assessed as residual activity at 10 uM relative to control
[15] = target: Mitogen-activated protein kinase 13 (Homo sapiens) (UniProt O15264); test: Inhibition of p38delta MAPK assessed as residual activity at 10 uM relative to control; how it was run: as §1
Chain of Mitogen-activated protein kinase 13 (Homo sapiens) (O15264 whole entry): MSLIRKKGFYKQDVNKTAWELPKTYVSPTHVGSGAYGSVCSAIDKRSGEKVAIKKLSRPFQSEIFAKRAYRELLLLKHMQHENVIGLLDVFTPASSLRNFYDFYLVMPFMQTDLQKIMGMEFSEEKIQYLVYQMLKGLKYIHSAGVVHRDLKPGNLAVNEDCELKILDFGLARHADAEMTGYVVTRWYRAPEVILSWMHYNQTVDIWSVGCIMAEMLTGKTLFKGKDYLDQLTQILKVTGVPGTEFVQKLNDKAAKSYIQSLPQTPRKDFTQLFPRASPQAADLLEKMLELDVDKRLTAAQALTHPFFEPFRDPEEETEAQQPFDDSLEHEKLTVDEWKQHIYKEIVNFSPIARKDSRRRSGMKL

[16] = target: Protein-tyrosine kinase 6 (Homo sapiens) (UniProt Q13882); test: Inhibition of BRK assessed as residual activity at 1 uM relative to control
[17] = target: Angiopoietin-1 receptor (Homo sapiens) (UniProt Q02763); test: Inhibition of TIE2 assessed as residual activity at 10 uM relative to control; how it was run: as §1
[18] = target: Tyrosine-protein kinase ZAP-70 (Homo sapiens) (UniProt P43403); test: Inhibition of ZAP70 assessed as residual activity at 1 uM relative to control; how it was run: as §1
[19] = target: Mitogen-activated protein kinase 12 (Homo sapiens) (UniProt P53778); test: Inhibition of p38gamma MAPK assessed as residual activity at 1 uM relative to control; how it was run: as §1
[20] = test system: Mus musculus; test: Inhibition of LRRK2 phosphorylation at Ser935 in C57BL/6 mouse kidney at 50 mg/kg, po administered for 8 hrs followed by 2 hrs dosing; assay type: functional, organism-based; parameters: dose 50 mg/kg
How it was run: (§3)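 Mice were dosed by oral gavage at 10 or 50 mg/kg. Brain, spleen and kidney were collected. Endogenous LRRK2 was resolved by SDS–PAGE and blotted with phospho-specific antibodies to Ser910 and Ser935 and with an antibody to total LRRK2.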

[21] = target: T1, Leucine-rich repeat serine/threonine-protein kinase 2 (Homo sapiens, UniProt Q5S007); test: Inhibition of wild type LRRK2 phosphorylation at Ser935 in human lymphoblastoid cells at 0.03 to 3 uM after 90 mins by Western blot analysis; assay type: cell-based
[22] = test system: Mus musculus; test: Inhibition of LRRK2 phosphorylation at Ser935 in C57BL/6 mouse kidney at 10 mg/kg, po administered for 8 hrs followed by 2 hrs dosing; assay type: functional, organism-based; parameters: dose 10 mg/kg; how it was run: as §3
[23] = target: Mitogen-activated protein kinase 13 (Homo sapiens) (UniProt O15264); test: Inhibition of p38delta MAPK assessed as residual activity at 1 uM relative to control; how it was run: as §1
[24] = target: Dual specificity mitogen-activated protein kinase kinase 6 (Homo sapiens) (UniProt P52564); test: Inhibition of MKK6 assessed as residual activity at 1 uM relative to control
[25] = target: Serine/threonine-protein kinase pim-3 (Homo sapiens) (UniProt Q86V86); test: Inhibition of PIM3 assessed as residual activity at 10 uM relative to control
[26] = target: Protein kinase C alpha type (Homo sapiens) (UniProt P17252); test: Inhibition of PKCalpha assessed as residual activity at 1 uM relative to control
[27] = target: Tau-tubulin kinase 1 (Homo sapiens) (UniProt Q5TCY1); test: Inhibition of TTBK1 assessed as residual activity at 1 uM relative to control; how it was run: as §1
[28] = target: T1, Leucine-rich repeat serine/threonine-protein kinase 2; test: Inhibition of wild type LRRK2 phosphorylation at Ser910 in human lymphoblastoid cells at 0.03 to 3 uM after 90 mins by Western blot analysis; assay type: cell-based
[29] = target: Serine/threonine-protein kinase N2 (Homo sapiens) (UniProt Q16513); test: Inhibition of PRK2 assessed as residual activity at 1 uM relative to control
[30] = target: Tyrosine-protein kinase CSK (Homo sapiens) (UniProt P41240); test: Inhibition of CSK assessed as residual activity at 1 uM relative to control; how it was run: as §2
[31] = target: Calcium/calmodulin-dependent protein kinase kinase 2 (Homo sapiens) (UniProt Q96RR4); test: Inhibition of CAMKKb assessed as residual activity at 1 uM relative to control; how it was run: as §2
Chain of Calcium/calmodulin-dependent protein kinase kinase 2 (Homo sapiens) (Q96RR4 2-588 limits assumed): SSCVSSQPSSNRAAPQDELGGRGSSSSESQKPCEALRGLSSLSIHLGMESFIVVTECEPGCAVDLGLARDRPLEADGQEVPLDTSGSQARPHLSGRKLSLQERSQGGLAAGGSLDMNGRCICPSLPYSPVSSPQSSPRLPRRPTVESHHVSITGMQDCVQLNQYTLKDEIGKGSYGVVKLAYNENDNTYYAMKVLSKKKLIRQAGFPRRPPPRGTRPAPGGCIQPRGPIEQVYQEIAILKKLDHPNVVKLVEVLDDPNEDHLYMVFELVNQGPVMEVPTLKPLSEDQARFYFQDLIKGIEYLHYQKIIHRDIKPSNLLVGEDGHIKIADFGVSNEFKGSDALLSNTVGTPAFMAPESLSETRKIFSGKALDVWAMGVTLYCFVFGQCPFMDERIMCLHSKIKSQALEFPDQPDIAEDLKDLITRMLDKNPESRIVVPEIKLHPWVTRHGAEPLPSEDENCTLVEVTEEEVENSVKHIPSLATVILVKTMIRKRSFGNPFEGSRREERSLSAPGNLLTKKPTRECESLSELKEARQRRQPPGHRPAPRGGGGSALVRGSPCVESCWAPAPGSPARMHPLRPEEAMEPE

[32] = target: Serine/threonine-protein kinase PAK 5 (Homo sapiens) (UniProt Q9P286); test: Inhibition of PAK5 assessed as residual activity at 1 uM relative to control
[33] = Inhibition of CK2 assessed as residual activity at 1 uM relative to control
[34] = test system: Mus musculus; test: Inhibition of LRRK2 phosphorylation at Ser935 in C57BL/6 mouse brain at 10 to 50 mg/kg, po administered for 8 hrs followed by 2 hrs dosing; assay type: functional, organism-based; how it was run: as §3
[35] = target: Serine/threonine-protein kinase pim-1 (Homo sapiens) (UniProt P11309); test: Inhibition of PIM1 assessed as residual activity at 10 uM relative to control
Chain of Serine/threonine-protein kinase pim-1 (Homo sapiens) (P11309 whole entry, looked up): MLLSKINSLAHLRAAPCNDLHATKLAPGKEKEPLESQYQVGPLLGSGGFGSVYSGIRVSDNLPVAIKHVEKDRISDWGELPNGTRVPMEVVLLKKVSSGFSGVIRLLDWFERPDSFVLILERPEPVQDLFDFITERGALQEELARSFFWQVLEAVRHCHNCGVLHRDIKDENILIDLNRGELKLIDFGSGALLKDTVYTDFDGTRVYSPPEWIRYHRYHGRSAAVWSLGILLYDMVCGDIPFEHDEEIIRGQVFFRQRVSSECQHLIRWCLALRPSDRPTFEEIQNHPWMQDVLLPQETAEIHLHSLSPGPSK

Chain of Mitogen-activated protein kinase 14 (Homo sapiens) (Q16539 whole entry): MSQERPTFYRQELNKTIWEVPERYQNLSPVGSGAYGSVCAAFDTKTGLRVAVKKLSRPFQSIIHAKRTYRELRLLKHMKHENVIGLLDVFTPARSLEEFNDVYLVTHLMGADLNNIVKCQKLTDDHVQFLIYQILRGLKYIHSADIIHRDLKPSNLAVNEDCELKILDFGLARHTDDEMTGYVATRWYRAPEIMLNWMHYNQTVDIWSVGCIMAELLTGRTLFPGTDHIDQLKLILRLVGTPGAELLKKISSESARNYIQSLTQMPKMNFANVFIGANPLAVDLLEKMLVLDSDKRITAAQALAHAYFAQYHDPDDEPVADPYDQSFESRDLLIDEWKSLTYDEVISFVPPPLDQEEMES

COc1cc(N2CCC(N3CCN(C)CC3)CC2)ccc1Nc1ncc(Cl)c(Nc2ccccc2S(=O)(=O)C(C)C)n1 [TAE-684]
Activity [1]: 88%
inhibition [2]: Dose-dependent effect
Activity [3]: 79%
Activity [4]: 71%
Activity [5]: 36%
Activity [6]: 98%
Activity [7]: 33%
Activity [8]: 101%
Activity [9]: 93%
Activity [10]: 92%
Activity [11]: 101%
inhibition [12]: Active
Activity [13]: 47%
Activity [14]: 26%
Activity [15]: 87%
Activity [16]: 5%
Activity [17]: 5%
Activity [18]: 113%
Activity [19]: 102%
inhibition [20]: Active
inhibition [21]: Active
inhibition [22]: Active
Activity [23]: 94%
Activity [24]: 90%
Activity [25]: 104%
Activity [26]: 109%
Activity [27]: 88%
inhibition [28]: Active
Activity [29]: 51%
Activity [30]: 77%
Activity [31]: 9%
Activity [32]: 66%
Activity [33]: 75%
inhibition [34]: inactive
Activity [35]: 101%
